According to ChEMBL document CHEMBL5223168, “Using Imidazo[2,1-b][1,3,4]thiadiazol Skeleton to Design and Synthesize Novel MNK Inhibitors” (ACS Med Chem Lett, 2023):
Calls of active or inactive are those of the source. The rule behind the calls is not given here.

Key:
3T3-L1 = experiment: Inhibition of MNK in mouse 3T3-L1 cells assessed as inhibition of eIF4E phosphorylation at 5 uM incubated for 2 hrs by Western blot analysis; format: cell-based
In short: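 Mouse 3T3-L1 cells exposed to compound at 5 μM for 2 h; lysates resolved by SDS-PAGE and immunoblotted for phospho-eIF4E. Reference MNK inhibitor run in parallel at 1 μM.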

MEF = experiment: Inhibition of MNK in MNK2 knockout mouse MEF cells assessed as inhibition of eIF4E phosphorylation at 3 uM incubated for 2 hrs by Western blot analysis; format: cell-based
In short: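 MEFs lacking MNK1 or MNK2 (wild-type for comparison) treated 2 h at indicated concentrations; lysates immunoblotted for p-eIF4E, which reflects the remaining MNK isoform; quantified from three independent experiments, SEM.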

Homo sapiens = species on record: Homo sapiens; experiment: Inhibition of QIK (unknown origin) at 3 uM in presence of ATP by kinase assay
In short: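 Single-point kinase profiling: inhibitor tested at 3 μM against a panel of 60 kinases from different families, activity presented as heatmap.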

[1] = molecular target: Dual specificity protein kinase CLK1 (Homo sapiens) (UniProt P49759); experiment: Inhibition of CLK1 (unknown origin) at 3 uM in presence of ATP by kinase assay
[2] = molecular target: Mitogen-activated protein kinase 8 (Homo sapiens) (UniProt P45983); experiment: Inhibition of JNK1 (unknown origin) at 3 uM in presence of ATP by kinase assay
A549 [3] = experiment: Inhibition of colony formation in human A549 cells at 1 to 5 uM measured after 10 days by crystal violet staining based clonogenic assay; format: functional, cell-based; details: dose 1-5 µM, time 10.0 day
In short: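 Clonogenic assay over 10 days; cells treated with DMSO vehicle or compound at indicated concentrations, plates scanned and colonies quantified from three independent experiments.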

A549 [4] = experiment: Induction of cell cycle arrest in human A549 cells assessed as decrease in cyclin B1 level at 5 uM incubated for 24 hrs by Western blot analysis; format: functional, cell-based
In short: (§1)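 A549 and MDA-MB-231 cells treated 24 h with 5 μM; lysates resolved by SDS-PAGE and immunoblotted for cyclin B1, cyclin D3 and MMP-3.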

A549 [5] = experiment: Induction of cell cycle arrest in human A549 cells assessed as decrease in cyclin D3 level at 5 uM incubated for 24 hrs by Western blot analysis; format: functional, cell-based; in short: as §1
MDA-MB-231 = experiment: Induction of cell cycle arrest in human MDA-MB-231 cells assessed as decrease in cyclin D3 level at 5 uM incubated for 24 hrs by Western blot analysis; format: functional, cell-based; in short: as §1
A549 [6] = experiment: Induction of cell cycle arrest in human A549 cells assessed as accumulation of cells at G2/M phase at 5 uM incubated for 8 hrs by propidium iodide staining based flow cytometry (Rvb=6.5%); format: functional
A549 [7] = experiment: Induction of cell cycle arrest in human A549 cells assessed as accumulation of cells at G2/M phase at 5 uM incubated for 16 hrs by propidium iodide staining based flow cytometry (Rvb=11.8%); format: functional
A549 [8] = experiment: Induction of cell cycle arrest in human A549 cells assessed as accumulation of cells at S phase at 5 uM incubated for 8 hrs by propidium iodide staining based flow cytometry (Rvb=1.7%); format: functional
A549 [9] = experiment: Induction of cell cycle arrest in human A549 cells assessed as accumulation of cells at S phase at 5 uM incubated for 16 hrs by propidium iodide staining based flow cytometry (Rvb=12.8%); format: functional
A549 [10] = experiment: Induction of cell cycle arrest in human A549 cells assessed as accumulation of cells at G0/G1 phase at 5 uM incubated for 8 hrs by propidium iodide staining based flow cytometry (Rvb=91.7%); format: functional
[11] = Cmax in mouse at 25 mg/kg, iv and measured upto 24 hrs; format: ADME, organism-based; set-up: dose 25 mg/kg, time < 24 hrs, route iv; details: in vivo
[12] = Half life in mouse at 25 mg/kg, iv and measured upto 24 hrs; format: ADME, organism-based; details: in vivo
[13] = Clearance in mouse at 25 mg/kg, iv and measured upto 24 hrs; format: ADME, organism-based; details: in vivo
[14] = AUC (0-t) in mouse at 25 mg/kg, iv and measured upto 24 hrs; format: ADME, organism-based; set-up: time < 24 hrs, dose 25 mg/kg, route iv; details: in vivo
[15] = Apparent volume of distribution in mouse at 50 mg/kg, po and measured upto 24 hrs; format: ADME, organism-based; details: in vivo
[16] = Tmax in mouse at 50 mg/kg, po and measured upto 24 hrs; format: ADME, organism-based; details: in vivo
[17] = Clearance in mouse at 50 mg/kg, po and measured upto 24 hrs; format: ADME, organism-based; details: in vivo
[18] = AUC (0-t) in mouse at 50 mg/kg, po and measured upto 24 hrs; format: ADME, organism-based; set-up: dose 50 mg/kg, time < 24 hrs, route po; details: in vivo
[19] = Oral bioavailability in mouse at 50 mg/kg and 25 mg/kg, iv and measured upto 24 hrs; format: ADME, organism-based; details: in vivo
A549 [20] = experiment: Antitumor activity against human A549 cells xenografted in BALB/C nude mouse assessed as T/C ratio at 150 mg/kg, po QD for 14 days; format: functional; details: time 14 day
In short: (§2)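 A549 xenografts in nude mice; compound given orally once daily at 75 or 150 mg/kg for 14 days, irinotecan reference at 3 mg/kg; tumor growth tracked as T/C ratio (relative tumor proliferation rate); body weight monitored.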

A549 [21] = experiment: Antitumor activity against human A549 cells xenografted in BALB/C nude mouse assessed as reduction in tumor volume at 75 to 150 mg/kg, po QD for 14 days; format: functional, organism-based; details: dose 75-150 mg/kg, time 14.0 day; in short: as §2
[22] = Toxicity in BALB/C nude mouse xenografted with human A549 cells assessed as body weight loss at 75 to 150 mg/kg, po QD for 14 days; format: organism-based; details: in vivo, 336 h, dose 75-150 mg/kg, time 14 day
In short: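 A549 xenografts in nude mice dosed orally once daily at 75 or 150 mg/kg for 14 days; body weight monitored for tolerability, irinotecan 3 mg/kg as positive control group.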

[23] = test system: MAP kinase-interacting kinase MNK1/2 (Homo sapiens); experiment: Inhibition of MNK in human A549 cells assessed as reduction in MCP-1 level at 1 to 10 uM incubated for 48 hrs by ELISA; details: dose 1-10 µM
[24] = test system: MAP kinase-interacting kinase MNK1/2 (Homo sapiens); experiment: Inhibition of MNK in human NCI-H446 cells assessed as inhibition of eIF4E phosphorylation at 3 uM incubated for 2 hrs by Western blot analysis
[25] = test system: MAP kinase-interacting kinase MNK1/2 (Homo sapiens); experiment: Inhibition of MNK in human LNCaP C4-2B cells assessed as inhibition of eIF4E phosphorylation at 5 uM incubated for 2 hrs by Western blot analysis
MV4-11 [26] = experiment: Induction of cell cycle arrest in human MV4-11 cells assessed as decrease in cyclin B1 level at 3 uM incubated for 24 hrs by Western blot analysis
MV4-11 [27] = experiment: Induction of cell cycle arrest in human MV4-11 cells assessed as decrease in cyclin D3 level at 3 uM incubated for 24 hrs by Western blot analysis
[28] = test system: MAP kinase-interacting kinase MNK1/2 (Mus musculus); experiment: Inhibition of MNK in wild type mouse MEF cells assessed as inhibition of eIF4E phosphorylation at 3 uM incubated for 2 hrs by Western blot analysis

Chain of Dual specificity protein kinase CLK1 (Homo sapiens) (P49759 whole entry, looked up): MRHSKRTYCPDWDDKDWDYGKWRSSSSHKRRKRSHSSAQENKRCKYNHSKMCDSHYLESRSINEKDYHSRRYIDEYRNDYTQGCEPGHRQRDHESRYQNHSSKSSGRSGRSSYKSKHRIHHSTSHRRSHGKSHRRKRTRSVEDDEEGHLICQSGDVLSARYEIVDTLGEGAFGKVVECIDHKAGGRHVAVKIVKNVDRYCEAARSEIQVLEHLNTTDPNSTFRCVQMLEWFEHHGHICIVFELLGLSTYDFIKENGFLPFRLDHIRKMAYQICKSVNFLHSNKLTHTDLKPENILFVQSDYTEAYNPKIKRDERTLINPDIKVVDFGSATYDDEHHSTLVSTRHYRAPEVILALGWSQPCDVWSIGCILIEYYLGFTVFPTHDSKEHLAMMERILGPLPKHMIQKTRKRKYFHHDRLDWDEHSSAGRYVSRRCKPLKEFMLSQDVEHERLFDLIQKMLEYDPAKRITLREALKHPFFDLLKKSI
Chain of Mitogen-activated protein kinase 8 (Homo sapiens) (P45983 whole entry): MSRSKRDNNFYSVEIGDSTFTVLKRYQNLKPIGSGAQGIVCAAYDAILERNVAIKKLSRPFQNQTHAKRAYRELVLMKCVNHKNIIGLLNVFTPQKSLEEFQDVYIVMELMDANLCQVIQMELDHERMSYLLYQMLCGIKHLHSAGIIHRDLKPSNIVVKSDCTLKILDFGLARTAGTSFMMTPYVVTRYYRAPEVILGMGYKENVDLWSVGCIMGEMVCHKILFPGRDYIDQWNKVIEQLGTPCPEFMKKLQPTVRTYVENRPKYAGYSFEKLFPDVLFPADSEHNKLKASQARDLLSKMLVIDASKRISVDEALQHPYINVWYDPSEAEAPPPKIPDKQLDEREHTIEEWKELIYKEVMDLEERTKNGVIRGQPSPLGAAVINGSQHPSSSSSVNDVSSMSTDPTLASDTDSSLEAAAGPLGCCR

inhibition (Homo sapiens): Active | inhibition [1]: Active | inhibition [2]: Active | Cmax [11]: 32100 ng/mL | half-life [12]: 3.4 h | clearance [13]: 5.13 mL/min/kg | AUC(0-t) at 24 h [14]: 80900 ng·h/mL | Vz [15]: 3.155 L/kg | Tmax [16]: 1 h | CL/F [17]: 8.45 mL/min/kg | AUC(0-t) at 24 h [18]: 98500 ng·h/mL | bioavailability [19]: 60.9% | inhibition [23]: Active | inhibition [24]: Active | inhibition [25]: Active | inhibition [28]: Active
SMILES: CN1CCN(C(=O)c2ccc(-c3nn4c(-c5ccc(C#N)cc5)cnc4s3)cc2)CC1
inhibition (3T3-L1): Active | inhibition (MEF): 50% | inhibition (A549 [3]): Dose-Dependent Effect | Activity (A549 [4]): Active | Activity (A549 [5]): Active | Activity (MDA-MB-231): Active | Activity (A549 [6]): 9% | Activity (A549 [7]): 5.2% | Activity (A549 [8]): 2.7% | Activity (A549 [9]): 5.2% | Activity (A549 [10]): 88.2% | T/C (A549 [20]): 0.5 | Activity (A549 [21]): Dose-Dependent Effect | Activity [22]: < 10% | Activity (MV4-11 [26]): Active | Activity (MV4-11 [27]): Active
